From ChEMBL document CHEMBL1821696, “Substitution of the phosphonic acid and hydroxamic acid functionalities of the DXR inhibitor FR900098: an attempt to improve the activity against Mycobacterium tuberculosis” (Bioorg Med Chem Lett, 2011)
≈ marks a conversion by molar mass, not a printed value.

Columns and labels:
[1] = target: T1, 1-deoxy-D-xylulose 5-phosphate reductoisomerase (Mycobacterium tuberculosis) (UniProt P9WNS1); test: Inhibition of Mycobacterium tuberculosis DXR assessed as reduction of 1-deoxy-D-xylulose 5-phosphate into 2-C-methyl-D-erythritol-4-phosphate at 100 uM measured for every 5 secs upto 500 secs by spectrophotometry analysis
T1 sequence (whole entry): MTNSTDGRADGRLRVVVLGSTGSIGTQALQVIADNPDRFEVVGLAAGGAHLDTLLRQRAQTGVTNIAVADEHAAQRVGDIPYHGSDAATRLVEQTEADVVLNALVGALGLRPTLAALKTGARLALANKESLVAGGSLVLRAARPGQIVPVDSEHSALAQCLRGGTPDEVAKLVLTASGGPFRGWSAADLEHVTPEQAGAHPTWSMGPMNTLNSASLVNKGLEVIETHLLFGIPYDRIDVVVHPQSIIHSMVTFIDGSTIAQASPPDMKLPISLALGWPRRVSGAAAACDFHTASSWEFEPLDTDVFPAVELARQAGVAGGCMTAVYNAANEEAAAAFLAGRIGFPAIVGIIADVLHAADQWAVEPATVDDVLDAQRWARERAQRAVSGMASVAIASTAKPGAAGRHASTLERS
How it was run: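 MtDXR reaction in 50 mM HEPES-NaOH pH 7.5, 100 mM NaCl, 1.5 mM MnCl2, 0.2 mM NADPH, 0.2 mM DXP and a single inhibitor concentration. Started by adding DXP and run at 22 °C. NADPH consumption read as A340 every 5 s for 500 s. Initial velocity from the linear slope gives % inhibition relative to the uninhibited reaction.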

[2] = tested on: Mycobacterium tuberculosis; test: Antimycobacterial activity against Mycobacterium tuberculosis by whole-cell assay; assay type: functional
[3] = target: T2, 1-deoxy-D-xylulose 5-phosphate reductoisomerase (Mycobacterium tuberculosis, UniProt P9WNS1); test: Inhibition of Mycobacterium tuberculosis DXR assessed as reduction of 1-deoxy-D-xylulose 5-phosphate into 2-C-methyl-D-erythritol-4-phosphate measured for every 5 secs upto 500 secs by spectrophotometry analysis
T2 sequence (P9WNS1 whole entry): T1 sequence (whole entry)
How it was run: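 MtDXR in 50 mM HEPES-NaOH pH 7.5, 100 mM NaCl, 1.5 mM MnCl2, 0.2 mM NADPH and 0.2 mM DXP, started with DXP at 22 °C. A340 read every 5 s for 500 s. Six inhibitor concentrations spanning 0.01–1000. Initial-rate activities relative to the uninhibited reaction were fitted to a Hi/Lo four-parameter curve for IC50.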

SMILES	inhibition [1]	MIC [2]	IC50 [3]
CC(=O)N(O)CCCP(=O)(O)OCCc1ccccc1	23%	–	–
CC(=O)N(O)CCCC(=O)O	0%	–	–
CC(=O)N(O)CCC1NC(=O)NC1=O (configuration not stated)	13%	–	–
O=c1oc2cc(Br)cnc2n1CCCP(=O)(O)O	7%	–	–
O=c1oc2cccnc2n1CCCP(=O)(O)O	11%	–	–
O=c1oc2cc(-c3ccccc3)cnc2n1CCCP(=O)(O)O	11%	256 µg/mL (≈ 766 µM)	–
O=C1N[C@H](CCP(=O)(O)O)CO1	0%	–	–
O=P(O)(O)CCc1ccc(O)c(O)c1	78%	> 512 µg/mL	41 µM
CC(=O)N(O)CCc1c(C(=O)O)noc1C	41%	> 512 µg/mL	151 µM
O=c1cccc(CCP(=O)(O)O)n1O	61%	> 512 µg/mL	53 µM
CC(=O)N(O)CCCC(=O)NS(C)(=O)=O	29%	–	–
CC(=O)N(O)CCCc1nnn[nH]1	0%	–	–
CC(=O)N(O)CCCS(=O)(=O)O	36%	–	> 100 µM
O=C1NC(=O)C(CCP(=O)(O)O)N1 (configuration not stated)	8%	–	–
